These results are taken from ChEMBL document CHEMBL3525897, “Metabolism and quantification of [(18)F]DPA-714, a new TSPO positron emission tomography radioligand” (Drug Metab Dispos, 2013).

Data set [1] can be described thus: Retention time in baboon plasma treated with [18F]DPA-714 by radio-HPLC analysis. The data set is classed as ADME, cell-free. To be noted: papio anubis. In short, it runs like this: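 Isoflurane-anaesthetized baboons, 6 PET experiments. Arterial femoral plasma sampled 0-120 min and centrifuged at 4°C, then deproteinated with acetonitrile; pellet radioactivity counted and treated as metabolite. Supernatant run on radio-HPLC (C18 preparative, 0.1% TFA water/acetonitrile 20-80% over 10 min, 5 mL/min). Counts decay-corrected to injection. Parent fraction as % total; data fitted to two exponentials; mean ± sd.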

For data set [2], the system named is Liver microsome. The data set is described as follows: Drug level in Sprague-Dawley rat liver microsomes treated with DPA-714 after 15 to 60 mins by LC-MS/MS analysis. In general terms: Liver microsomes are vesicles of endoplasmic reticulum, rich in cytochrome P450 enzymes.
Data set [3] in a line: Retention time of the compound by LC-MS analysis. The data set is classed as physicochemical. In short, it runs like this: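 Separation of DPA-714 and its metabolites by LC-MS on reverse-phase Atlantis C18 column (2.1x150 mm) with electrospray ionization.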
Data set [4] deals with Liver microsome. Kind of data set: Drug metabolism in Sprague-Dawley rat liver microsomes assessed as N,N-diethyl-2-(2-(4-(2-fluoroethoxy)phenyl)-5-(hydroxymethyl)-7-methylpyrazolo[1,5-a]pyrimidin-3-yl)acetamide level after 15 to 60 mins by LC-MS/MS analysis. The data set is classed as ADME. An outline of the steps: (§1)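 Liver microsomes (rat, baboon, or pooled human from 10 donors), 1 mg protein/mL, with DPA-714 100 µM in 0.1 M potassium phosphate, pH 7.4. Preincubated 2 min at 37°C, then started with NADPH-generating system. Run 15, 30 and 60 min; rates from 30 min. Stopped with acetonitrile, filtered, analysed by LC-MS-MS. Rates in nmol/mg/min; mean ± sd of 5 duplicate experiments.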

The test system of data set [5] is Liver microsome. Kind of data set: Drug metabolism in Sprague-Dawley rat liver microsomes assessed as N,N-diethyl-2-(2-(4-(2-fluoroethoxy)phenyl)-5,7-bis(hydroxymethyl)pyrazolo[1,5-a]pyrimidin-3-yl)acetamide level after 15 to 60 mins by LC-MS/MS analysis. The data set is classed as ADME. In short, it runs like this: as §1
Data set [6] can be described thus: Drug metabolism in baboon liver microsomes assessed as N,N-diethyl-2-(2-(4-hydroxyphenyl)-5,7-dimethylpyrazolo[1,5-a]pyrimidin-3-yl)acetamide level after 15 to 60 mins by LC-MS/MS analysis. The data set is classed as ADME. The conditions noted are these: papio anubis. An outline of the steps:
as §1

Data set [7] deals with Liver microsome. Kind of data set: Drug metabolism in human liver microsomes assessed as N-ethyl-2-(2-(4-(2-fluoroethoxy)phenyl)-5,7-dimethylpyrazolo[1,5-a]pyrimidin-3-yl)acetamide level after 15 to 60 mins by LC-MS/MS analysis. The data set is classed as ADME. In short, it runs like this: as §1
For data set [8], the system named is Liver microsome. Kind of data set: Drug metabolism in Sprague-Dawley rat liver microsomes assessed as N-ethyl-2-(2-(4-(2-fluoroethoxy)phenyl)-5-(hydroxymethyl)-7-methylpyrazolo[1,5-a]pyrimidin-3-yl)acetamide level after 15 to 60 mins by LC-MS/MS analysis. The data set is classed as ADME. In short, it runs like this:
as §1

For data set [9], the system named is Liver microsome. The data set is described as follows: Drug metabolism in Sprague-Dawley rat liver microsomes assessed as N,N-diethyl-2-(2-(4-(2-fluoroethoxy)phenyl)-6-hydroxy-5,7-dimethylpyrazolo[1,5-a]pyrimidin-3-yl)acetamide level after 15 to 60 mins by LC-MS/MS analysis. The data set is classed as ADME. In short, it runs like this:
as §1

For data set [10], the system named is Liver microsome. Kind of data set: Drug metabolism in human liver microsomes assessed as N,N-diethyl-2-(2-(4-(2-fluoroethoxy)phenyl)-7-(hydroxymethyl)-5-methylpyrazolo[1,5-a]pyrimidin-3-yl)acetamide level after 15 to 60 mins by LC-MS/MS analysis. The data set is classed as ADME. An outline of the steps:
as §1

Data set [11] deals with Liver microsome. Kind of data set: Drug metabolism in Sprague-Dawley rat liver microsomes assessed as N,N-diethyl-2-(2-(4-hydroxyphenyl)-5,7-dimethylpyrazolo[1,5-a]pyrimidin-3-yl)acetamide level after 15 to 60 mins by LC-MS/MS analysis. The data set is classed as ADME. In short, it runs like this:
as §1

Data set [12] can be described thus: Drug metabolism in baboon liver microsomes assessed as N,N-diethyl-2-(2-(4-(2-fluoroethoxy)phenyl)-7-(hydroxymethyl)-5-methylpyrazolo[1,5-a]pyrimidin-3-yl)acetamide level after 15 to 60 mins by LC-MS/MS analysis. The data set is classed as ADME. The conditions noted are these: papio anubis. In short, it runs like this: as §1
Data set [13] relates to Liver microsome. The data set is described as follows: Drug metabolism in Sprague-Dawley rat liver microsomes assessed as N,N-diethyl-2-(2-(4-(2-fluoroethoxy)phenyl)-7-(hydroxymethyl)-5-methylpyrazolo[1,5-a]pyrimidin-3-yl)acetamide level after 15 to 60 mins by LC-MS/MS analysis. The data set is classed as ADME. An outline of the steps: as §1
In data set [14] the test system is Liver microsome. The data set is described as follows: Drug metabolism in Sprague-Dawley rat liver microsomes assessed as N-ethyl-2-(2-(4-(2-fluoroethoxy)phenyl)-5,7-dimethylpyrazolo[1,5-a]pyrimidin-3-yl)acetamide level after 15 to 60 mins by LC-MS/MS analysis. The data set is classed as ADME. In short, it runs like this: as §1

`CCNC(=O)Cc1c(-c2ccc(OCC[18F])cc2)nn2c(C)cc(C)nc12`: the Retention_time in data set [1] is reported as 8.583 min.
For the molecule `CCN(CC)C(=O)Cc1c(-c2ccc(OCCF)cc2)nn2c(CO)cc(CO)nc12`, the Drug metabolism result in data set [2] was “metabolite_detected”. For the same molecule, the Retention_time in data set [3] was 14.28 min.
Take `CCN(CC)C(=O)Cc1c(-c2ccc(O)cc2)nn2c(C)cc(C)nc12`: the Drug metabolism entry in data set [2] is “metabolite_detected”. This molecule yielded a Retention_time in data set [3] of 15.05 min.
For `CCNC(=O)Cc1c(-c2ccc(OCCF)cc2)nn2c(C)cc(CO)nc12`, in that order: “metabolite_detected” and 13.88 min.
On to `CCN(CC)C(=O)Cc1c(-c2ccc(OCCF)cc2)nn2c(C)cc(C)nc12` [DPA-714], for which the Drug metabolism in data set [4] is 0.89 nmol/mg/min; in data set [5], “metabolite_detected”; in data set [6], 0.64 nmol/mg/min; in data set [7] it was 0.45 nmol/mg/min; in data set [8], “metabolite_detected”; in [9], “metabolite_detected”. Besides, the Drug metabolism in data set [10] is 0.57 nmol/mg/min; in data set [11] it was “metabolite_detected”; in data set [12], 0.46 nmol/mg/min; in data set [13] it was “metabolite_detected”; in data set [14] it was 0.82 nmol/mg/min.
